According to ChEMBL document CHEMBL1122756, “Synthesis of (E)-5-(3,3,3-trifluoro-1-propenyl)-2'-deoxyuridine and related analogues: potent and unusually selective antiviral activity of (E)-5-(3,3,3-trifluoro-1-propenyl)-2'-deoxyuridine against herpes simplex virus type 1” (1984):
In brackets after ≈: the same amount, converted by molar mass.

Tests used:
Oryctolagus cuniculus [1] = organism: Oryctolagus cuniculus; assay: Concentration of compound required to inhibit [1',2'-3H]dUrd incorporation into host cell DNA by 50% in primary rabbit kidney cell cultures; assay type: functional; conditions: read-out: ID50 (the source's name)
Procedure, shortened: (§1)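 Uptake of radiolabel into DNA was measured in PRK cultures. Input per 10^5 cells was 6 pmol (0.25 µCi) of [1',2'-3H]dUrd for the dUrd line, or 10 pmol (0.38 µCi) of [methyl-3H]dThd for the dThd line. The value is the concentration giving 50% inhibition of incorporation.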

Human alphaherpesvirus 1 [2] = assay: Compound was evaluated for antiviral activity against HSV-1(strain KOS); assay type: functional
Procedure, shortened: (§2)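 Herpes stocks grown in primary rabbit kidney (PRK) cells. Confluent PRK cultures were inoculated at 0.03 pfu/cell, and the compound's effect on virus multiplication was measured. The readout is ID99, the concentration that cuts viral yield by 99%.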

Vaccinia virus [3] = assay: Compound was evaluated for antiviral activity against vaccinia; assay type: functional, Orthopoxvirus vaccinia
Human alphaherpesvirus 2 = assay: Compound was evaluated for antiviral activity against HSV-2(strain G); assay type: functional; procedure, shortened: as §2
Oryctolagus cuniculus [4] = organism: Oryctolagus cuniculus; assay: Concentration of compound required to inhibit [methyl-3H]dThd incorporation into host cell DNA by 50% in primary rabbit kidney cell cultures; assay type: functional; conditions: read-out: ID50 (the source's name); procedure, shortened: as §1
Human alphaherpesvirus 1 [5] = assay: Compound was evaluated for antiviral activity against HSV-1(TK-, strain B2006); assay type: functional; procedure, shortened: as §2
Vaccinia virus [6] = assay: Compound was evaluated for its antiviral activity against vaccinia; assay type: functional, Orthopoxvirus vaccinia

O=c1[nH]c(=O)n([C@H]2C[C@H](O)[C@@H](CO)O2)cc1/C=C/C(F)(F)F
IC50 (Oryctolagus cuniculus [1]): 150 µg/mL (≈ 465 µM)
ID99 (Human alphaherpesvirus 1 [2]): 0.03 µg/mL
ID99 (Vaccinia virus [3]): >100 µg/mL
ID99 (Human alphaherpesvirus 2): 100 µg/mL
IC50 (Oryctolagus cuniculus [4]): 300 µg/mL (≈ 931 µM)
ID99 (Human alphaherpesvirus 1 [5]): >100 µg/mL

C/C=C/c1cn([C@H]2C[C@H](O)[C@@H](CO)O2)c(=O)[nH]c1=O
IC50 (Oryctolagus cuniculus [1]): 40 µg/mL (≈ 149 µM)
ID99 (Human alphaherpesvirus 1 [2]): 0.15 µg/mL
ID99 (Vaccinia virus [3]): >100 µg/mL
ID99 (Human alphaherpesvirus 2): 18 µg/mL
IC50 (Oryctolagus cuniculus [4]): 25 µg/mL (≈ 93.2 µM)
ID99 (Human alphaherpesvirus 1 [5]): >100 µg/mL

O=c1[nH]c(=O)n([C@H]2C[C@H](O)[C@@H](CO)O2)cc1/C=C/Br [BRIVUDINE]
IC50 (Oryctolagus cuniculus [1]): 20 µg/mL (≈ 60 µM)
ID99 (Human alphaherpesvirus 1 [2]): 0.008 µg/mL
ID99 (Vaccinia virus [6]): 22 µg/mL
ID99 (Human alphaherpesvirus 2): 3 µg/mL
IC50 (Oryctolagus cuniculus [4]): 70 µg/mL (≈ 210 µM)
ID99 (Human alphaherpesvirus 1 [5]): >100 µg/mL

O=c1[nH]c(=O)n([C@H]2C[C@H](O)[C@@H](CO)O2)cc1I [IDOXURIDINE]
IC50 (Oryctolagus cuniculus [1]): 0.25 µg/mL (≈ 0.706 µM)
ID99 (Human alphaherpesvirus 1 [2]): 0.1 µg/mL
ID99 (Vaccinia virus [3]): 0.25 µg/mL
ID99 (Human alphaherpesvirus 2): 0.8 µg/mL
IC50 (Oryctolagus cuniculus [4]): 1 µg/mL (≈ 2.82 µM)
ID99 (Human alphaherpesvirus 1 [5]): >100 µg/mL

O=c1[nH]c(=O)n([C@H]2C[C@H](O)[C@@H](CO)O2)cc1C(F)(F)F [TRIFLURIDINE]
IC50 (Oryctolagus cuniculus [1]): 0.01 µg/mL (≈ 0.0338 µM)
ID99 (Human alphaherpesvirus 1 [2]): 0.7 µg/mL
ID99 (Vaccinia virus [3]): 0.12 µg/mL
ID99 (Human alphaherpesvirus 2): 1.2 µg/mL
IC50 (Oryctolagus cuniculus [4]): 20 µg/mL (≈ 67.5 µM)
ID99 (Human alphaherpesvirus 1 [5]): 0.4 µg/mL
